# In article PMC2212458 (The Journal of Experimental Medicine, 1998):
# Assays:
# [1] = tested on: gp100-reactive T cells with EL-4 thymoma cells; experiment: Recognition of peptide-pulsed EL-4 at limiting concentrations, IFN-γ ELISA; assay type: cell-based; details: human versus mouse epitope
# H-2D^b = H-2D^b (Mus musculus, UniProt P01899); experiment: MHC class I stabilization assay on RMA/S cells; assay type: binding
# Outline: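 RMA/S cells (TAP-deficient, H-2b) preincubated 24 h at room temperature, then pulsed with peptides across a concentration range, with control peptides, at room temperature (25°C). Next, 4 h at 37°C to allow turnover of empty class I. Stained with FITC anti-H-2Db mAb KH95 for 1 h at 4°C and analysed by flow cytometry. Expressed as percentage of maximal stabilization at 100 μM.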
# Sequence of H-2D^b (P01899 whole entry, looked up): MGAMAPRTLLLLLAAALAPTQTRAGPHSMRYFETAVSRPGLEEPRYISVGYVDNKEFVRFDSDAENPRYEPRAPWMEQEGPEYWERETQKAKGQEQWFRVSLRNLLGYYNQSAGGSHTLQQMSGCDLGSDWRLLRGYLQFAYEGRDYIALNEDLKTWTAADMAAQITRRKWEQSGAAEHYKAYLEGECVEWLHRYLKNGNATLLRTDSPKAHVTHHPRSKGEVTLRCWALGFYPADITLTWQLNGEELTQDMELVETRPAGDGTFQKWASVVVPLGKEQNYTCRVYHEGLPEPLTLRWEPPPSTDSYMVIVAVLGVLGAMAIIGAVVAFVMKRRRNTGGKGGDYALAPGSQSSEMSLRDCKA
sequence,measurement,setting,value
KVPRNQDWL [hgp100_25–33],increase in ability to trigger interferon γ release by T cells,[1],3 log
same,affinity for H-2D^b,"H-2D^b; compared with mgp100_25–33, Fig. 6",dramatically increased affinity
same,increase in ability to stabilize “empty” D^b on RMA-S cells,H-2D^b; human versus mouse epitope,2 log
